The subject of data set [1] is MDA-MB-231. Description: Antiproliferative activity against human MDA-MB-231 cells assessed as reduction in cell viability measured after 48 hrs by MTS assay. The data set is classed as functional, cell-based. To be noted: MDA-MB-231, 48 h. In short, it runs like this:
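Concentration–response in MDA-MB-231 cells across a wide concentration range. The dose–response data are used to calculate IC50 for proliferation (MTS).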

Data set [2] has as its system MDA-MB-231. Briefly: Antiproliferative activity against human MDA-MB-231 cells assessed as reduction in cell viability at 25 to 50 uM measured after 48 hrs by MTS assay. The following applies: dose microM 25-50, time 48.0 hrs. The data set is classed as functional, cell-based. In short, it runs like this: (§1)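 MDA-MB-231 cells exposed to compounds at 25 and 50 μM for 48 h. Viability is compared with a DMSO-treated control. Mean ± SEM from three separate experiments; significance vs control.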

For data set [3], the system named is MDA-MB-231. Description: Cell cycle arrest in human MDA-MB-231 cells assessed as decrease in cell population at G0/G1 phase at 9 uM measured after 24 hrs by RNaseA/propidium iodide staining based flow cytometry analysis. The data set is classed as functional. In short, it runs like this:
(§2)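 MDA-MB-231 cells treated 24 h with 10 μM or 9 μM test agent or DMSO control. Cell cycle distribution is read by flow cytometry and expressed as percentage change from control. Mean ± SEM, three separate experiments; p vs DMSO control.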

Data set [4] has as its system MDA-MB-231. Briefly: Induction of apoptosis in human MDA-MB-231 cells assessed as healthy cells at 20 uM measured after 48 hrs by annexicV-FITC/propidium iodide staining based flow cytometry analysis (reference value: 87.4 %). The data set is classed as functional.
Data set [5] has as its system MDA-MB-231. Briefly: Induction of apoptosis in human MDA-MB-231 cells assessed as necrotic cells at 20 uM measured after 48 hrs by annexicV-FITC/propidium iodide staining based flow cytometry analysis (reference value: 2.4 %). The data set is classed as functional.
Data set [6] deals with MDA-MB-231. Briefly: Induction of apoptosis in human MDA-MB-231 cells assessed as early apoptotic cells at 20 uM measured after 48 hrs by annexicV-FITC/propidium iodide staining based flow cytometry analysis (reference value: 5.8 %). The data set is classed as functional.
A short description of data set [7]: Selectivity ratio of cytotoxicity against African green monkey Vero cells assessed as reduction in cell viability measured after 72 hrs by resazurin assay to antiproliferative activity against human MDA-MB-231 cells assessed as reduction in cell viability measured after 48 hrs by MTS assay. The class given is toxicity, cell-based. The following applies: Vero cells versus MDA-MB-231 cells.

For data set [8], the system named is MDA-MB-231. Description: Antiproliferative activity against human MDA-MB-231 cells assessed as reduction in cell viability at 5 uM measured after 48 hrs by MTS assay. The data set is classed as functional, cell-based.
In data set [9] the test system is MDA-MB-231. Description: Induction of apoptotic cell death in human MDA-MB-231 cells at 20 uM measured after 48 hrs by annexicV-FITC/propidium iodide staining based flow cytometry analysis. The data set is classed as functional.
Data set [10] deals with Vero. Briefly: Cytotoxicity against African green monkey Vero cells assessed as reduction in cell viability measured after 72 hrs by resazurin assay. The class given is cell-based. The following applies: chlorocebus sabaeus.
Data set [11] has as its system MDA-MB-231. Description: Cell cycle arrest in human MDA-MB-231 cells assessed as accumulation at G2/M phase at 9 uM measured after 24 hrs by RNaseA/propidium iodide staining based flow cytometry analysis relative to control. The class given is functional. In short, it runs like this:
as §2

Data set [12] concerns MDA-MB-231. Description: Induction of apoptosis in human MDA-MB-231 cells assessed as late apoptotic cells at 20 uM measured after 48 hrs by annexicV-FITC/propidium iodide staining based flow cytometry analysis (reference value: 4.4 %). The data set is classed as functional.
Data set [13] relates to Vero. Briefly: Cytotoxicity against African green monkey Vero cells assessed as reduction in cell viability measured at 129 uM after 72 hrs by resazurin assay relative to control. The data set is classed as cell-based. The following applies: chlorocebus sabaeus.
The subject of data set [14] is MDA-MB-231. Briefly: Antiproliferative activity against human MDA-MB-231 cells assessed as reduction in cell viability at 50 uM measured after 48 hrs by MTS assay. The class given is functional, cell-based. In short, it runs like this:
as §1

A short description of data set [15]: Aqueous solubility of the compound. The data set is classed as physicochemical. The following applies: buffer.
Data set [16] concerns MDA-MB-231. Briefly: Cell cycle arrest in human MDA-MB-231 cells at 10 uM measured after 24 hrs by RNaseA/propidium iodide staining based flow cytometry analysis. The data set is classed as functional. In short, it runs like this: as §2
Data set [17] has as its system Vero. Description: Cytotoxicity against African green monkey Vero cells assessed as reduction in cell viability measured at 168 uM after 72 hrs by resazurin assay relative to control. The class given is cell-based. The following applies: chlorocebus sabaeus.

pIC50: −log10 of the molar value. Activity calls are given as the source filed them. The rule behind the calls is not given here.

Regarding `CC1(C)C[C@H]2[C@H]1CC[C@@]1(C)CCC[C@]2(NC(=O)CCl)C1`, the negative logarithm of the IC50 (pIC50) in the data set on MDA-MB-231 [1] was 4.67. Moreover, the result in the data set with MDA-MB-231 [2] was Active.

As for `CC1(C)C[C@H]2[C@H]1CC[C@@]1(C)CCC[C@]2(N)C1`, in the data set with MDA-MB-231 [1], the pIC50 was 4.46. In addition, the result in the data set with MDA-MB-231 [2] was Active.

Consider `CC1(C)C[C@H](NCc2ccccc2)[C@]23CCC[C@@](C)(CC[C@@H]12)C3`, for which the negative logarithm of the IC50 (pIC50) in the data set with MDA-MB-231 [1] was 4.63. Besides, in the data set on MDA-MB-231 [2], the result was Active.

For the compound `CCCN[C@]12CCC[C@](C)(CC[C@@H]3[C@@H]1CC3(C)C)C2`, in the data set with MDA-MB-231 [1], the pIC50 was 4.34. The outcome in the data set on MDA-MB-231 [2] was Active.

On to `CC1(C)C[C@H](NC(=O)CCl)[C@]23CC[C@@H](NC(=O)CCl)[C@@](C)(CC[C@@H]12)C3`, for which the outcome with MDA-MB-231 [3], in the data set with MDA-MB-231 [2] and in the data set with MDA-MB-231 [9] was Active. The Activity came out at 7.6% in the data set on MDA-MB-231 [4]; 4.6% in the data set with MDA-MB-231 [5]; 13.5% in the data set with MDA-MB-231 [6]; 129 µM in the data set on Vero [10]; 91% in the data set on MDA-MB-231 [11]; 74.3% in the data set on MDA-MB-231 [12]. Besides, the Activity with Vero [13] amounted to 88%. The selectivity ratio in data set [7] was 25. In addition, the inhibition entry with MDA-MB-231 [8] is “Active”. For the same compound, the pIC50 in the data set with MDA-MB-231 [1] is 5.09.

With `CCCCN[C@]12CCC[C@](C)(CC[C@@H]3[C@@H]1CC3(C)C)C2`, the pIC50 in the data set with MDA-MB-231 [1] is 4.43. The result with MDA-MB-231 [2] was Active.

`CCCCC(=O)N[C@]12CCC[C@](C)(CC[C@@H]3[C@@H]1CC3(C)C)C2`: the negative-log IC50 (pIC50) in the data set on MDA-MB-231 [1] was 4.26. Also, in the data set on MDA-MB-231 [2], the outcome was Active.

As to `CCCCCN[C@]12CCC[C@](C)(CC[C@@H]3[C@@H]1CC3(C)C)C2`, the result in the data set with MDA-MB-231 [14] was Active. The solubility entry in [15] is “Insoluble”.

`CC1(C)C[C@H](NC(=O)CCl)[C@]23CCC[C@@](C)(CC[C@@H]12)C3`: the Activity in the data set on MDA-MB-231 [4] was determined as 57.8%; with MDA-MB-231 [5], 18.4%; in the data set with MDA-MB-231 [6], 9.9%; in the data set with Vero [10], 168 µM; in the data set with MDA-MB-231 [12], 13.9%; in the data set on Vero [17] it was 89%. Further, in [7], the selectivity ratio came out at 33. For the same compound, the inhibition result in the data set with MDA-MB-231 [8] is “Active”. In addition, the pIC50 in the data set with MDA-MB-231 [1] is 5.01. In addition, the result with MDA-MB-231 [2] was Active. The result in the data set on MDA-MB-231 [16] was inactive.

(Values after ChEMBL document CHEMBL4699388, “Antiproliferative activities of tricyclic amides derived from beta-caryophyllene via the Ritter reaction against MDA-MB-231 breast cancer cells” (RSC Med Chem, 2020).)
